Columns and labels:
[1] = molecular target: High affinity nerve growth factor receptor (Homo sapiens) (UniProt P04629); experiment: Inhibition of TrkA at 10 uM by HTRF assay relative to control
How it was run: (§1)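 HTRF kinase assay, one panel of kinases. Inhibitor stock 50 µM in 100% DMSO; tested at 10 µM. ATP and substrate at final levels near Km. Final buffer: 50 mM Hepes/NaOH pH 7.4, 40 µM Na3VO4, 0.005% Tween-20, 1 mM DTT, MnCl2 or MgCl2 at kinase-dependent levels. Started by adding ATP/substrate. Reaction run at room temperature, time varied by kinase. Detection mix in 50 mM Hepes pH 7.4, 0.1% BSA, 150 mM KF, incubated ≥1 h at room temperature. Activity expressed as % of uninhibited control; n=2.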

[2] = molecular target: Receptor-type tyrosine-protein kinase FLT3 (Homo sapiens) (UniProt P36888); experiment: Inhibition of FLT3 at 10 uM by HTRF assay relative to control; how it was run: as §1
[3] = molecular target: Protein kinase C gamma type (Homo sapiens) (UniProt P05129); experiment: Inhibition of PKCgamma at 10 uM by HTRF assay relative to control; how it was run: as §1
[4] = molecular target: Serine/threonine-protein kinase Chk2 (Homo sapiens) (UniProt O96017); experiment: Inhibition of CHK2 at 10 uM by HTRF assay relative to control; how it was run: as §1
[5] = molecular target: Rho-associated protein kinase 2 (Homo sapiens) (UniProt O75116); experiment: Inhibition of ROCK2 at 10 uM by HTRF assay relative to control; how it was run: as §1
[6] = molecular target: T1, Mitogen-activated protein kinase 12 (Homo sapiens) (UniProt P53778); experiment: Inhibition of p38-gamma at 10 uM by HTRF assay relative to control; how it was run: as §1
T1 sequence (whole entry): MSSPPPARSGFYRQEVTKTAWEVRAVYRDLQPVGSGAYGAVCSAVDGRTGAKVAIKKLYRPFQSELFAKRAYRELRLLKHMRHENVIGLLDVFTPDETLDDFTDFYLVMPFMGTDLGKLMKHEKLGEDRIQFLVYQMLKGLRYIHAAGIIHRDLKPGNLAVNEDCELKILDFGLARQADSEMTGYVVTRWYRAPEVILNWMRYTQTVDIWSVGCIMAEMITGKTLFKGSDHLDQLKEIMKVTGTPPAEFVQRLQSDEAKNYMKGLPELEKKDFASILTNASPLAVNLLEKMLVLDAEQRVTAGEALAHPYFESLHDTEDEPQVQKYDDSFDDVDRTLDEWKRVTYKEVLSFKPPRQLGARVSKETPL

[7] = molecular target: T2, Serine/threonine-protein kinase Chk1 (Homo sapiens) (UniProt O14757); experiment: Inhibition of CHK1 at 10 uM by HTRF assay relative to control; how it was run: as §1
T2 sequence (whole entry): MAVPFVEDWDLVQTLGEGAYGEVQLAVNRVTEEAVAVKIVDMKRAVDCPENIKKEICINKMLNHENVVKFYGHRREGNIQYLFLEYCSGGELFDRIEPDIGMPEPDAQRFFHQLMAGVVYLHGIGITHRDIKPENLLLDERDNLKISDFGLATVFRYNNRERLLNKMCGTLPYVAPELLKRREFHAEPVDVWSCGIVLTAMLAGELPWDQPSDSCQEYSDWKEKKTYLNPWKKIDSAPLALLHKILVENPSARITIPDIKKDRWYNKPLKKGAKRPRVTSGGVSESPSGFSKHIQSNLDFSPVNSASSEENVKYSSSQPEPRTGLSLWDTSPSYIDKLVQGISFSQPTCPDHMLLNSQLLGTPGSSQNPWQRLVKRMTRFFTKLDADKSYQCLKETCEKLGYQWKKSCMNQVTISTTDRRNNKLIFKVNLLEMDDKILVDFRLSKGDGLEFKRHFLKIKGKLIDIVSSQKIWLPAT

[8] = molecular target: Cyclin-dependent kinase 1 (Homo sapiens) (UniProt P06493); experiment: Inhibition of CDK1 at 10 uM by HTRF assay relative to control; how it was run: as §1
[9] = molecular target: Ribosomal protein S6 kinase beta-1 (Homo sapiens) (UniProt P23443); experiment: Inhibition of p70S6K at 10 uM by HTRF assay relative to control; how it was run: as §1
[10] = Inhibition of IRK at 10 uM by HTRF assay relative to control; how it was run: as §1
[11] = molecular target: Epidermal growth factor receptor (Homo sapiens) (UniProt P00533); experiment: Inhibition of EGFR at 10 uM by HTRF assay relative to control; how it was run: as §1
[12] = molecular target: Tyrosine-protein kinase Lyn (Homo sapiens) (UniProt P07948); experiment: Inhibition of Lyn at 10 uM by HTRF assay relative to control; how it was run: as §1
[13] = molecular target: Mitogen-activated protein kinase 9 (Homo sapiens) (UniProt P45984); experiment: Inhibition of JNK2 at 10 uM by HTRF assay relative to control; how it was run: as §1
[14] = molecular target: Protein-tyrosine kinase 6 (Homo sapiens) (UniProt Q13882); experiment: Inhibition of Brk at 10 uM by HTRF assay relative to control; how it was run: as §1
[15] = molecular target: T3, Inhibitor of nuclear factor kappa-B kinase subunit beta (Homo sapiens) (UniProt O14920); experiment: Inhibition of IKK-beta at 10 uM by HTRF assay relative to control; how it was run: as §1
T3 sequence (whole entry): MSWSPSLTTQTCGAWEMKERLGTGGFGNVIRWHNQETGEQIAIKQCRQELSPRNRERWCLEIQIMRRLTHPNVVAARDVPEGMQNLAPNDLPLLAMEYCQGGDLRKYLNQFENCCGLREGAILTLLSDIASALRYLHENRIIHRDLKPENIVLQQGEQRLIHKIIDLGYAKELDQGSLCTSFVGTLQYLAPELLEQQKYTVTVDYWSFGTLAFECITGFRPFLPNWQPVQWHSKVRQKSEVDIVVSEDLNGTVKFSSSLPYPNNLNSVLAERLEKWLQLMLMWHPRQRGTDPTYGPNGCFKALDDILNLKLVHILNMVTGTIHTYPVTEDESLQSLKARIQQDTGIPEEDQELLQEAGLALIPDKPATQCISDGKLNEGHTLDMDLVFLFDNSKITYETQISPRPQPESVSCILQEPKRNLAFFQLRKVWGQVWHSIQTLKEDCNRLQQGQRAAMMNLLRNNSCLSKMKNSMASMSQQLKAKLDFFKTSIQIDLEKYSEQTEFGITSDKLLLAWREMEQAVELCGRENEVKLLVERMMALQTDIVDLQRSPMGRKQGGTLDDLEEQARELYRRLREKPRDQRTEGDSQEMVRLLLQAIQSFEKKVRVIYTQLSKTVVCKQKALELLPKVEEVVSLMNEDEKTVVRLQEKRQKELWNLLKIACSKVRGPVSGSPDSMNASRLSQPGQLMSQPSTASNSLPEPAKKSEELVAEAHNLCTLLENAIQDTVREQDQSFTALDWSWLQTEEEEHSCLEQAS

[16] = molecular target: Tyrosine-protein kinase Fes/Fps (Homo sapiens) (UniProt P07332); experiment: Inhibition of FES at 10 uM by HTRF assay relative to control; how it was run: as §1
[17] = molecular target: Ribosomal protein S6 kinase alpha-3 (Homo sapiens) (UniProt P51812); experiment: Inhibition of RSK2 at 10 uM by HTRF assay relative to control; how it was run: as §1
Sequence of Ribosomal protein S6 kinase alpha-3 (Homo sapiens) (P51812 whole entry): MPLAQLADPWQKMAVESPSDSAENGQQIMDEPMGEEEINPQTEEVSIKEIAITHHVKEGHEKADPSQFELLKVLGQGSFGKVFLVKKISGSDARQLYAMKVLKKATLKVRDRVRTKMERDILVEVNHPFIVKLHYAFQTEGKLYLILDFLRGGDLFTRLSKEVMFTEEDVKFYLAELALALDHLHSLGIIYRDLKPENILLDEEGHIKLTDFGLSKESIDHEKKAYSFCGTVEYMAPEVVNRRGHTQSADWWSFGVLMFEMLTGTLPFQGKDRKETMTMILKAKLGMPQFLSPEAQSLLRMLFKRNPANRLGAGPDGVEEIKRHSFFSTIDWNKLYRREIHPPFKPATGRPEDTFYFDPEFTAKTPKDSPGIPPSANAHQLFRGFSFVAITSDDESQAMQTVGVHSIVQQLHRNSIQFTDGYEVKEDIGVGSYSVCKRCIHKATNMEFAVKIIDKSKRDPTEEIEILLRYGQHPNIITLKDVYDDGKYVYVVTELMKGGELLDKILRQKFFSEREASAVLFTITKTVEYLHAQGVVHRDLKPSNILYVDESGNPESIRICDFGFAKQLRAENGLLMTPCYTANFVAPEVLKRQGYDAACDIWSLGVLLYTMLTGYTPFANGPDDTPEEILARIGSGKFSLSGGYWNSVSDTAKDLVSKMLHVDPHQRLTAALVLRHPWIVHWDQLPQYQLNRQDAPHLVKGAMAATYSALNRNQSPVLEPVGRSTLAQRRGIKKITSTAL

Sequence of Cyclin-dependent kinase 1 (Homo sapiens) (P06493 whole entry, looked up): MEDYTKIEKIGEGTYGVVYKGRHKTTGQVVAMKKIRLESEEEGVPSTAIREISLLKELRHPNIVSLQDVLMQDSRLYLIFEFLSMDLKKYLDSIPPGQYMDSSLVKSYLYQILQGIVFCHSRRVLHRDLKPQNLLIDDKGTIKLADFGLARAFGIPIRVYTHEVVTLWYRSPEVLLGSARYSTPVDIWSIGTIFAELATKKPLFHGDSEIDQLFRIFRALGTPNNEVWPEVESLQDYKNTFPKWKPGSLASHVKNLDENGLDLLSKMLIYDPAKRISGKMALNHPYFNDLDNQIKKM
Sequence of Serine/threonine-protein kinase Chk2 (Homo sapiens) (O96017 whole entry): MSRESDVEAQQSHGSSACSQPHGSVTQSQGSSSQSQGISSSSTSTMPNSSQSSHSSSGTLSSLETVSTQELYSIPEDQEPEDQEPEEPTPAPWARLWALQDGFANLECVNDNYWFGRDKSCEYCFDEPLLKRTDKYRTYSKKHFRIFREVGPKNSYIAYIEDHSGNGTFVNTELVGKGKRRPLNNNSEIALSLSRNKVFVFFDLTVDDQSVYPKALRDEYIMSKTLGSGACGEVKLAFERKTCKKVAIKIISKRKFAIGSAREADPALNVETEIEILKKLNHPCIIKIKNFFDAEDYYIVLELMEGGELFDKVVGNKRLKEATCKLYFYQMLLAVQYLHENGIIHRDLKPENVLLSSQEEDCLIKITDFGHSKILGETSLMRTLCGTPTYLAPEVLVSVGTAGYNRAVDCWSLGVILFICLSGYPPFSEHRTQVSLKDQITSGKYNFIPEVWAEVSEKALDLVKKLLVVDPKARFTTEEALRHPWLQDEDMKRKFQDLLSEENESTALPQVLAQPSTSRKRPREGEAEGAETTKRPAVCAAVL
Sequence of Tyrosine-protein kinase Lyn (Homo sapiens) (P07948 2-512 limits assumed): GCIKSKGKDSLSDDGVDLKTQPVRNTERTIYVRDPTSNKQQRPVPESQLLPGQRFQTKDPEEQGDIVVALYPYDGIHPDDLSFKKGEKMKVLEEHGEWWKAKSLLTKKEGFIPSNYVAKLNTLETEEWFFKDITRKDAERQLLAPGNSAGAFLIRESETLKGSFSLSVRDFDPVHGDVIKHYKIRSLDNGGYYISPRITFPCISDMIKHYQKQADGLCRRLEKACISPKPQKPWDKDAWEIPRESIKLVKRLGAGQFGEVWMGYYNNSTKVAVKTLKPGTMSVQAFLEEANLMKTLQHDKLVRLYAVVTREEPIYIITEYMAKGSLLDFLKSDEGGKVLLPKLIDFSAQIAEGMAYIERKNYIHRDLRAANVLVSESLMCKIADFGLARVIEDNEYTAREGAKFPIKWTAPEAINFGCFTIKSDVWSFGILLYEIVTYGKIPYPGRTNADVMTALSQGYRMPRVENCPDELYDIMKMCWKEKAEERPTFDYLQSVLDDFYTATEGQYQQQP
Sequence of Epidermal growth factor receptor (Homo sapiens) (P00533 whole entry): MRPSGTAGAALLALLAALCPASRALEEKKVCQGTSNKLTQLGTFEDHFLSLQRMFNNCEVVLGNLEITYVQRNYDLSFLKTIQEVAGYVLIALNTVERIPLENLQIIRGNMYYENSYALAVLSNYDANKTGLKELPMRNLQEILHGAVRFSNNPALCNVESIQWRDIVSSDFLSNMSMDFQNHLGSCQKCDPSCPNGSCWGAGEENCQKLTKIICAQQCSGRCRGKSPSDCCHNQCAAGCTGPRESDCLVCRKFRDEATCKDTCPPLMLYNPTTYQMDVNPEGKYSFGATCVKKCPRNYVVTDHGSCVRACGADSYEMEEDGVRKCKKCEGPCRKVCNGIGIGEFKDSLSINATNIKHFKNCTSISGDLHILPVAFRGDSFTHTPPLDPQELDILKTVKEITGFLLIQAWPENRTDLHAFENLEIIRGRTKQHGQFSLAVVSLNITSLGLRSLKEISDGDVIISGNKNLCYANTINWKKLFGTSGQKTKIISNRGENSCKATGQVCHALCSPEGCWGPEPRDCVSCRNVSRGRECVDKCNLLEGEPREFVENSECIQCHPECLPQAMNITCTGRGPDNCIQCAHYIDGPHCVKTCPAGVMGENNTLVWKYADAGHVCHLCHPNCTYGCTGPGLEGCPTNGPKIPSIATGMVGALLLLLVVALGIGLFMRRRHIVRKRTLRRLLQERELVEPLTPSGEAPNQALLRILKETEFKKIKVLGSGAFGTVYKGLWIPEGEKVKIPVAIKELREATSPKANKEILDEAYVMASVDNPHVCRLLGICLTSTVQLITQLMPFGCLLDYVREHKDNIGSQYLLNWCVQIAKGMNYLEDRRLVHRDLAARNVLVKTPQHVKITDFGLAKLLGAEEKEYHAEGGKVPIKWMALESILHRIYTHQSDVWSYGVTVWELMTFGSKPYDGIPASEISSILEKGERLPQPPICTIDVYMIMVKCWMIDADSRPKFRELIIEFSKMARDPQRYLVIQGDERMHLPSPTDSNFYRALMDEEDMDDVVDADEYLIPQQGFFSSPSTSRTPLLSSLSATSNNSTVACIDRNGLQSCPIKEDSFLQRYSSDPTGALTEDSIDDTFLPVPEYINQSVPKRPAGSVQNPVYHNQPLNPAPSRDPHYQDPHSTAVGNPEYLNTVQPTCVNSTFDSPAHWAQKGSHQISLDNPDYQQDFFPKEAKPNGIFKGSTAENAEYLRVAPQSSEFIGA
Sequence of Mitogen-activated protein kinase 9 (Homo sapiens) (P45984 whole entry, looked up): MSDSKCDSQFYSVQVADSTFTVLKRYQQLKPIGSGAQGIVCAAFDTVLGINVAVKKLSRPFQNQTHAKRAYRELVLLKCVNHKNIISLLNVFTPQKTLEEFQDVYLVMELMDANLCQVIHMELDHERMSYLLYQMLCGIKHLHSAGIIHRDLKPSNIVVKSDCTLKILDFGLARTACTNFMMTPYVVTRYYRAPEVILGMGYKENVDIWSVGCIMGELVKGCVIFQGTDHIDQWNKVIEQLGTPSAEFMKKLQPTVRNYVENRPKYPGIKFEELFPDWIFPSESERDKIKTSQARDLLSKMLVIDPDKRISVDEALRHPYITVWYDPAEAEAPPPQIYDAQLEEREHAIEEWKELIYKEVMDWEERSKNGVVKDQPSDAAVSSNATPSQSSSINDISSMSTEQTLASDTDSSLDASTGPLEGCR
Sequence of High affinity nerve growth factor receptor (Homo sapiens) (P04629 33-796 limits assumed): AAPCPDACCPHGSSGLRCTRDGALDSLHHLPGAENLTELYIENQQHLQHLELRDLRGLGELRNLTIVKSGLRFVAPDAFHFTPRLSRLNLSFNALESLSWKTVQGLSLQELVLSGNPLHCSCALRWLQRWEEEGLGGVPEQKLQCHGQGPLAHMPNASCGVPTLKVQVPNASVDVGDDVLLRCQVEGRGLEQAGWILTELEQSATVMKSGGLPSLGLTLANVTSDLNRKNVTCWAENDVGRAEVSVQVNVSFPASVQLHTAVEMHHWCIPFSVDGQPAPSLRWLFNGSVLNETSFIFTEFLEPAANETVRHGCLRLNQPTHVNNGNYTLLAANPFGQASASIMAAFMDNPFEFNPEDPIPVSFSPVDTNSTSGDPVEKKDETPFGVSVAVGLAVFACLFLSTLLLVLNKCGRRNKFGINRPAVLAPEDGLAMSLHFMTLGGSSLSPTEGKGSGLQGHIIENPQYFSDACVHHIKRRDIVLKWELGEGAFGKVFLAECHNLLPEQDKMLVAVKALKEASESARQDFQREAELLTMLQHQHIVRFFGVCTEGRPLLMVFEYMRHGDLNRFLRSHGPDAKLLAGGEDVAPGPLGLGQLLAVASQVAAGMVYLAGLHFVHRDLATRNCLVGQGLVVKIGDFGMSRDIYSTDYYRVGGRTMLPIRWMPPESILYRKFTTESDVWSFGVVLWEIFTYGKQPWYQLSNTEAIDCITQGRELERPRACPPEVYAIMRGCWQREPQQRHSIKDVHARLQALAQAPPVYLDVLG
Sequence of Protein-tyrosine kinase 6 (Homo sapiens) (Q13882 whole entry, looked up): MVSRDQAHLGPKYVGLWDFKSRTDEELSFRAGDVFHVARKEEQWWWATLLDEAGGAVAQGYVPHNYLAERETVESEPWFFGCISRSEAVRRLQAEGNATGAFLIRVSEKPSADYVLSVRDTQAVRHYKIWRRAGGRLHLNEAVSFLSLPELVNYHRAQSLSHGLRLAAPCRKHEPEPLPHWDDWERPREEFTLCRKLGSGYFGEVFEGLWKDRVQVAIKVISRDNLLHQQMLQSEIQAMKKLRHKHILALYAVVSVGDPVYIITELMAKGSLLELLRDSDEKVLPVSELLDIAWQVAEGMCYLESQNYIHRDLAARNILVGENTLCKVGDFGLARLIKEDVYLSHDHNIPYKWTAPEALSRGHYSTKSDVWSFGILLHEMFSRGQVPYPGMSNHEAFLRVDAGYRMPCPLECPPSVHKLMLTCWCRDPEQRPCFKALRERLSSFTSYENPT

Cc1cccc(N(C)c2cc(Nc3cccc(C(=O)N(CC(C)C)CC(C)C)c3)ncn2)c1
inhibition [1]: 9%
inhibition [2]: 0%
inhibition [3]: 3%
inhibition [4]: 0%
inhibition [5]: 0%
inhibition [6]: 2%
inhibition [7]: 0%
inhibition [8]: 0%
inhibition [9]: 11%
inhibition [10]: 0%
inhibition [11]: 84%
inhibition [12]: 2%
inhibition [13]: 3%
inhibition [14]: 7%
inhibition [15]: 0%
inhibition [16]: 7%
inhibition [17]: 0%

From ChEMBL document CHEMBL1150387, “Development and experimental validation of a docking strategy for the generation of kinase-targeted libraries” (J Med Chem, 2008)
